{"data": "Measured values pooled from the literature", "target": "Interferon-induced, double-stranded RNA-activated protein kinase (EIF2AK2, Homo sapiens, UniProt P19525)"}
{"SMILES": "Cc1cnn2ncc(-c3ccnc(N(C)C)n3)c2c1", "read-out": "binding", "tested at": "1 µM", "remaining binding": "100%"}
{"SMILES": "O=C(Nc1c[nH]nc1C(=O)NC1CCNCC1)c1cc(F)cc(F)c1", "read-out": "binding", "method": "competition with immobilised ligand", "tested at": "1 µM", "remaining binding": "100%"}
{"SMILES": "CN(C)c1ncc(F)c(-c2cnn3ncccc23)n1", "read-out": "binding", "tested at": "1 µM", "remaining binding": "100%"}
{"SMILES": "O=C(O)[C@H]1[C@H](Cn2nnc3ccccc3c2=O)CC[C@@H]1C(=O)c1ccc(OCCC2CCOCC2)cc1", "read-out": "cell-free assay", "method": "competition with immobilised ligand", "tested at": "1 µM", "remaining binding": "91%"}
{"SMILES": "COc1ccnn2ncc(-c3ccnc(N(C)C)n3)c12", "read-out": "binding", "tested at": "1 µM", "remaining binding": "100%"}
{"SMILES": "Nc1ncc2c(n1)-c1c([nH]c3ccc(C#CC4CC4)cc13)CCCC2", "read-out": "binding", "method": "competition with immobilised ligand", "tested at": "1 µM", "remaining binding": "100%"}
{"SMILES": "CC(=O)C1=C(C)N(c2cccc(C(F)(F)F)c2)C(=O)N[C@@H]1c1ccc(C#N)nc1", "read-out": "cell-free assay", "method": "competition with immobilised ligand", "tested at": "1 µM", "remaining binding": "83.4%"}
{"SMILES": "c1cncc(-c2cccc(Nc3nccc(NC4CCCCC4)n3)c2)c1", "read-out": "binding", "method": "competition with immobilised ligand", "tested at": "10 µM", "remaining binding": "100%"}
{"SMILES": "O=C(c1ccc(Nc2nccc(-c3cc4ccccc4s3)n2)cc1)N1CCC(N2CCCC2)CC1", "read-out": "binding", "method": "competition with immobilised ligand", "tested at": "1 µM", "remaining binding": "21%"}
{"SMILES": "CN(C)c1nccc(-c2cnn3ncccc23)n1", "read-out": "binding", "tested at": "1 µM", "remaining binding": "100%"}
{"SMILES": "COc1cnc(Nc2cccc(S(N)(=O)=O)c2)nc1N1CCN(c2ccccc2)C(=O)C1", "read-out": "binding", "method": "competition with immobilised ligand", "tested at": "1 µM", "remaining binding": "99%"}
{"SMILES": "CC(=O)N1CCC(c2ccc(C(=O)NC(=N)N)cc2C(F)(F)F)CC1", "read-out": "cell-free assay", "method": "competition with immobilised ligand", "tested at": "1 µM", "remaining binding": "100%"}
{"SMILES": "COc1ncc2cc3ccccc3nc2c1C#N", "read-out": "cell-free assay", "method": "competition with immobilised ligand", "tested at": "5 µM", "remaining binding": "100%"}
{"SMILES": "CS(=O)(=O)N1CCCC(NC(=O)[C@H](CCC2CCCCC2)NC(=O)c2ccc(CNC(=O)c3cnc4ccccn34)cc2)C1 (some centres unmarked)", "read-out": "cell-free assay", "method": "competition with immobilised ligand", "tested at": "0.1 µM", "remaining binding": "47%"}
{"SMILES": "O=C(NCCCN1CCOCC1)c1ccc(Nc2ncc(Cl)c(-c3ccc(Cl)s3)n2)cc1", "read-out": "binding", "method": "competition with immobilised ligand", "tested at": "1 µM", "remaining binding": "58%"}
{"SMILES": "N[C@@H]1CCN(c2nccc(-c3cnn4ncccc34)n2)C1", "read-out": "binding", "tested at": "1 µM", "remaining binding": "100%"}
{"SMILES": "O=C(NCc1ncc(C(F)(F)F)cc1Cl)c1ccc2c(c1)C1(CCS(=O)(=O)CC1)[C@@H](C1CC1)N2S(=O)(=O)c1ccc(F)cc1", "read-out": "cell-free assay", "method": "competition with immobilised ligand", "tested at": "1 µM", "remaining binding": "97%"}
{"SMILES": "C[C@@H]1CCN(c2nccc(-c3cnn4ncccc34)n2)C1", "read-out": "binding", "tested at": "1 µM", "remaining binding": "83%"}
{"SMILES": "CN(C)c1ncnc(-c2ccc3nc(Nc4cc(CN5CCN(C(=O)CC(F)(F)F)CC5)ccn4)[nH]c3c2)c1Cl", "read-out": "cell-free assay", "method": "competition with immobilised ligand", "tested at": "1 µM", "remaining binding": "100%"}
{"SMILES": "O=C(c1ccc(Nc2ncc(Cl)c(-c3cc4ccccc4s3)n2)cc1)N1CCC(N2CCCC2)CC1", "read-out": "binding", "method": "competition with immobilised ligand", "tested at": "1 µM", "remaining binding": "22%"}
